Where a name gives a salt, the structure may show the parent alone. Read-outs that look alike come from different tables or passages of the source.
Assays:
[1] = assay type: in vivo, mice; conditions: for CL/F / Vd/F / AUC(0-t) / MRT last / MRT inf / half-life / Cmax / Tmax / increase of metabolite AUC by propranolol: DLX 12 mg/kg p.o.; for CL/F / Vd/F / AUC(0-inf) / AUC(0-t) / MRT last / MRT inf / half-life / Cmax / Tmax / increase of metabolite AUC by propranolol: plasma; for AUC(0-inf) / AUC(0-t) / MRT last / MRT inf / half-life / Cmax / Tmax: male, mouse, po, 12 mg/kg; for AUC(0-t): AUC0-t; for MRT last: MRT0-t; for MRT inf: MRT0-∞; for increase of metabolite AUC by propranolol: peak area
How it was run: (§1)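 16 h later they received DLX 12 mg/kg p.o. in 0.5% methyl cellulose. Tail-vein blood (heparin) was taken at 0–24 h (9 points) and spun to plasma. Plasma was methanol-precipitated with IS and run by LC-MS against a DLX standard curve. Parameters came from noncompartmental analysis; ratios were taken between group means.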

Cyp2d = assay type: in vivo, mice; conditions: male, mouse, plasma, po, 12 mg/kg
How it was run: as §1

[2] = assay type: in vivo, mice
[3] = Cyp1a2-KO mice, Cyp2d+I (propranolol 30 mg/kg 16 h before)
[4] = Cyp1a2-KO mice, control (vehicle)
[5] = WT mice, Cyp2d+I (propranolol 30 mg/kg 16 h before)
[6] = Cyp1a2-KO, Cyp1a2-KO mice, Cyp2d+I (propranolol 30 mg/kg 16 h before)
[7] = Cyp1a2-KO, Cyp1a2-KO mice, control (vehicle)
[8] = KO + control compared with WT + control, not statistically significant
[9] = KO + inhibitor compared to KO + control
[10] = WT + inhibitor compared to WT + control

CNCC[C@H](Oc1cccc2ccccc12)c1cccs1 [DLX, (3S)-N-methyl-3-(1-naphthyloxy)-3-(2-thienyl)propan-1-amine]
AUC0-t ratio Cyp2d+I/Control ([1]; Cyp1a2-KO mice): 2.29 | AUC0-∞ ratio Cyp2d+I/Control ([1]; Cyp1a2-KO mice): 2.26 | CL/F ratio Cyp2d+I/Control ([1]; Cyp1a2-KO mice): 0.40 | Cmax ratio Cyp2d+I/Control ([1]; Cyp1a2-KO mice): 3.95 | MRT0-t ratio Cyp2d+I/Control ([1]; Cyp1a2-KO mice): 0.80 | MRT0-∞ ratio Cyp2d+I/Control ([1]; Cyp1a2-KO mice): 0.76 | T1/2 ratio Cyp2d+I/Control ([1]; Cyp1a2-KO mice): 0.83 | Tmax ratio Cyp2d+I/Control ([1]; Cyp1a2-KO mice): 0.40 | Vd/F ratio Cyp2d+I/Control ([1]; Cyp1a2-KO mice): 0.30 | CL/F [1, 3]: 2.94 ± 0.34 mg/(hr*μmol/L)/kg | Vd/F [1, 3]: 15.44 ± 1.71 mg/(μmol/L)/kg | CL/F [1, 4]: 7.32 ± 1.60 mg/(hr*μmol/L)/kg | Vd/F [1, 4]: 51.03 ± 18.18 mg/(μmol/L)/kg | increase of AUC0-t by propranolol ([1]; KO + inhibitor vs KO + control): 129% | increase of Cmax by propranolol ([1]; KO + inhibitor vs KO + control): 295% | AUC0-t KO control/WT control ratio ([1]; KO control vs WT control): 0.89 | AUC0-∞ KO control/WT control ratio ([1]; KO control vs WT control): 0.89 | CL/F KO control/WT control ratio ([1]; KO control vs WT control): 1.18 | Cmax KO control/WT control ratio ([1]; KO control vs WT control): 0.56 | MRT0-t KO control/WT control ratio ([1]; KO control vs WT control): 1.14 | MRT0-∞ KO control/WT control ratio ([1]; KO control vs WT control): 1.16 | T1/2 KO control/WT control ratio ([1]; KO control vs WT control): 1.04 | Tmax KO control/WT control ratio ([1]; KO control vs WT control): 1.81 | Vd/F KO control/WT control ratio ([1]; KO control vs WT control): 1.28 | increase of AUC0-t by propranolol ([1]; WT + inhibitor vs WT + control): 304% | increase of Cmax by propranolol ([1]; WT + inhibitor vs WT + control): 177% | AUC0-t ratio Cyp2d+I/Control ([1]; WT mice): 4.04 | AUC0-∞ ratio Cyp2d+I/Control ([1]; WT mice): 4.01 | CL/F ratio Cyp2d+I/Control ([1]; WT mice): 0.30 | Cmax ratio Cyp2d+I/Control ([1]; WT mice): 2.78 | MRT0-t ratio Cyp2d+I/Control ([1]; WT mice): 1.10 | MRT0-∞ ratio Cyp2d+I/Control ([1]; WT mice): 1.04 | T1/2 ratio Cyp2d+I/Control ([1]; WT mice): 0.76 | Tmax ratio Cyp2d+I/Control ([1]; WT mice): 0.91 | Vd/F ratio Cyp2d+I/Control ([1]; WT mice): 0.26 | increase of AUC of DLX by propranolol ([1]; WT mice): 3 folds | CL/F [1, 5]: 1.88 ± 0.60 mg/(hr*μmol/L)/kg | Vd/F [1, 5]: 10.27 ± 5.02 mg/(μmol/L)/kg | CL/F ([1]; WT mice, control (vehicle)): 6.19 ± 0.97 mg/(hr*μmol/L)/kg | Vd/F ([1]; WT mice, control (vehicle)): 39.87 ± 9.28 mg/(μmol/L)/kg | AUC(0-inf) ([1]; Cyp1a2-KO): 1.89 ± 0.39 µM·h | AUC(0-t) [1, 6]: 4.23 ± 0.56 µM·h | AUC(0-t) [1, 7]: 1.85 ± 0.39 µM·h | MRT last [1, 6]: 4.61 ± 0.29 h | MRT last [1, 7]: 5.73 ± 0.22 h | MRT inf [1, 6]: 4.83 ± 0.27 h | MRT inf [1, 7]: 6.39 ± 0.26 h | half-life ([1]; Cyp1a2-KO, T1/2, Cyp1a2-KO mice, Cyp2d+I (propranolol 30 mg/kg 16 h before)): 3.66 ± 0.24 h | half-life ([1]; Cyp1a2-KO, T1/2, Cyp1a2-KO mice, control (vehicle)): 4.43 ± 0.64 h | AUC(0-inf) [1]: 2.12 ± 0.4 µM·h | AUC(0-t) [1, 5]: 8.45 ± 2.46 µM·h | AUC(0-t) ([1]; WT mice, control (vehicle)): 2.09 ± 0.41 µM·h | Cmax [1, 3]: 790 ± 210 nM | Cmax [1, 4]: 200 ± 20 nM | Cmax [1, 5]: 1000 ± 210 nM | Cmax ([1]; WT mice, control (vehicle)): 360 ± 50 nM | MRT last [1, 5]: 5.51 ± 0.16 h | MRT last ([1]; WT mice, control (vehicle)): 5.02 ± 0.18 h | MRT inf [1, 5]: 5.75 ± 0.21 h | MRT inf ([1]; WT mice, control (vehicle)): 5.52 ± 0.34 h | half-life ([1]; T1/2, WT mice, Cyp2d+I (propranolol 30 mg/kg 16 h before)): 3.32 ± 0.52 h | half-life ([1]; T1/2, WT mice, control (vehicle)): 4.28 ± 0.41 h | Tmax [1, 3]: 1 ± 0.35 h | Tmax [1, 4]: 2.5 ± 0.5 h | Tmax [1, 5]: 1.25 ± 0.25 h | Tmax ([1]; WT mice, control (vehicle)): 1.38 ± 0.38 h | AUC(0-inf) (Cyp2d; Cyp1a2-KO): 4.27 ± 0.57 µM·h | AUC(0-inf) (Cyp2d): 8.5 ± 2.45 µM·h | decrease of DLX level in liver [2, 8]: 48% | decrease of DLX level in lung [2, 8]: 31% | increase of DLX level in kidney [2, 8]: 62% | increase of DLX levels in brain and testis [2, 8]: around 25% | increase of DLX level in liver [2, 9]: 3 folds | increase of DLX levels in other tissues (than liver) [2, 9]: around 1.5 folds | elevation of DLX level in liver by Cyp2d inhibitor ([2]; KO mice (discussion)): 4.0 folds | increase of DLX level in kidney by Cyp2d inhibitor ([2]; KO mice (discussion)): 3.9 folds | increase of DLX level in kidney [2, 10]: Three-fold | increase of DLX levels in epididymis, testis and brain [2, 10]: 1–2 folds | increase of DLX levels in liver and spleen [2, 10]: around 90% | elevation of DLX level in liver by Cyp2d inhibitor ([2]; WT mice (discussion)): 1.9 folds | increase of DLX level in kidney by Cyp2d inhibitor ([2]; WT mice (discussion)): 2.5 folds

O=S(=O)(O)Oc1cccc2ccccc12 [M28, 1-naphthol sulfate]
increase of metabolite AUC by propranolol ([1]; KO mice): 73% | increase of metabolite AUC by propranolol ([1]; WT mice): 103% | increase of metabolite abundance in kidney by Cyp2d inhibitor ([2]; WT + inhibitor vs WT + control, or KO + inhibitor vs KO + control): over 65%
